“And” between values parts separate entries of the source, which are not always exact repeats. Equal entries are not always repeated.
Test system: HEK-293T
Assay: Multiplex assay against HEK293T;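 for Population Tubulin-Different-Phenotype (%): share of the cells with healthy nuclei that show this phenotype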
Assay type: toxicity, cell-based
Details: human, 10 µM, compound concentration 10 uM
Procedure, shortened: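 On a CQ1 microscope at 37°C and 5% CO2, live cells were imaged after compound addition. They had been stained at seeding with Hoechst33342, BioTracker Green Microtubule Cytoskeleton Dye, MitoTracker Red and Annexin V Alexa Fluor 680. CellPathfinder machine-learning gating assigned cells to Hoechst high-intensity objects or normal cells, normal cells to healthy, pyknosed or fragmented nuclei, and pyknosed cells to mitotic or apoptotic. Tubulin, mitochondrial-mass and membrane-permeability phenotypes are per cents of healthy-nucleus cells.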

In the case of O=C(NCCN1CCOCC1)c1ccc2c(c1)C(=O)c1ccc(Nc3ccc(F)c(NC(=O)c4ccccc4)c3)cc1CC2 [FS-694], the “Population Apoptotic (%)” value (12 h, replicate 1) was 34%, the “Population Fragmented Nuclei (%)” value (12 h, replicate 1) was 35% and 16% and the “Population Healthy Nuclei (%)” value (12 h, replicate 1) was 29% and 54%. The “Population Membrane Permeable-Phenotype (%)” value (12 h, replicate 1) was 32% and 21%, the “Population Mitochondria Different-Phenotype (%)” value (12 h, replicate 1) was 12% and 9% and the “Population Mitotic Cells (%)” value (12 h, replicate 1) was 65%. The “Population Normal (%)” value (12 h, replicate 1) was 41% and 85%, the “Population Pyknosed Nuclei (%)” value (12 h, replicate 1) was 35% and 29% and the “Population Tubulin-Different-Phenotype (%)” value (12 h, replicate 1) was 30% and 33%. For the same compound, the “Total Cell Count” value (12 h, replicate 1) was 1239 and 557, the “Population Apoptotic (%)” value (12 h, replicate 2) was 28% and 16% and the “Population Fragmented Nuclei (%)” value (12 h, replicate 2) was 3% and 4%. For the same compound, the “Population Healthy Nuclei (%)” value (12 h, replicate 2) was 69% and 85%, the “Population Membrane Permeable-Phenotype (%)” value (12 h, replicate 2) was 15% and 11% and the “Population Mitochondria Different-Phenotype (%)” value (12 h, replicate 2) was 47% and 23%. The “Population Mitotic Cells (%)” value (12 h, replicate 2) was 71% and 83%, the “Population Normal (%)” value (12 h, replicate 2) was 76% and 96% and the “Population Pyknosed Nuclei (%)” value (12 h, replicate 2) was 26% and 9%. For the same compound, the “Population Tubulin-Different-Phenotype (%)” value (12 h, replicate 2) was 97% and 66%, the “Total Cell Count” value (12 h, replicate 2) was 1142 and 1356 and the “Population Apoptotic (%)” value (24 h, replicate 1) was 48% and 24%. The “Population Membrane Permeable-Phenotype (%)” value (24 h, replicate 1) was 31% and 22%, the “Population Mitochondria Different-Phenotype (%)” value (24 h, replicate 1) was 14% and 8% and the “Population Mitotic Cells (%)” value (24 h, replicate 1) was 51% and 75%. The “Population Normal (%)” value (24 h, replicate 1) was 43% and 89%, the “Population Pyknosed Nuclei (%)” value (24 h, replicate 1) was 34% and 16% and the “Population Tubulin-Different-Phenotype (%)” value (24 h, replicate 1) was 18% and 51%. For the same compound, the “Total Cell Count” value (24 h, replicate 1) was 1331 and 564, the “Population Fragmented Nuclei (%)” value (24 h, replicate 2) was 5% and the “Population Healthy Nuclei (%)” value (24 h, replicate 2) was 85% and 58%. For the same compound, the “Population Mitotic Cells (%)” value (24 h, replicate 2) was 90% and 60%, the “Population Normal (%)” value (24 h, replicate 2) was 95% and 69% and the “Population Tubulin-Different-Phenotype (%)” value (24 h, replicate 2) was 70% and 96%. For the same compound, the “Total Cell Count” value (24 h, replicate 2) was 1983 and 1283.
